IC50 data for eight compounds are collected here from BindingDB's records for doi:10.1016/j.ejmech.2009.05.023 (Sun Yat-Sen University, 2009).

In the experiment the target is T1, Polyphenol oxidase 2 (Agaricus bisporus, UniProt O42713).
T1 sequence (O42713 whole entry): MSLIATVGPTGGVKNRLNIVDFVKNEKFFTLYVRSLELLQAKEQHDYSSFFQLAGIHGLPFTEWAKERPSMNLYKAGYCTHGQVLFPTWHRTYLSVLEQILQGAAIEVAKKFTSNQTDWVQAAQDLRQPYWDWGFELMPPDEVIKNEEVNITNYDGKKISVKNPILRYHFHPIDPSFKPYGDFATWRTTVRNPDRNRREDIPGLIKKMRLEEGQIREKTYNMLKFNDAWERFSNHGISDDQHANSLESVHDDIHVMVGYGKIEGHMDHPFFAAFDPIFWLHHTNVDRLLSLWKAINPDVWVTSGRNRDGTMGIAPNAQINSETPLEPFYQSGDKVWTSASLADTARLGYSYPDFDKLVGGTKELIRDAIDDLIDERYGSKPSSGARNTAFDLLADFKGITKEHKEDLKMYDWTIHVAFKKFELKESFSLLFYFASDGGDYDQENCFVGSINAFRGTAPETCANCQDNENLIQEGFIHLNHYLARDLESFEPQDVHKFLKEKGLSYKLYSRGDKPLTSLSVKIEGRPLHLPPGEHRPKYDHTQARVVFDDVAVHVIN
Briefly: Inhibition of mushroom tyrosinase. The essentials: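 Mushroom tyrosinase diphenolase assay: 1 mL reaction with 0.5 mM L-DOPA in 50 mM sodium phosphate buffer, pH 6.8, enzyme final 0.5 mg/mL, 25 °C. Compounds dissolved in DMSO (2.0% final); DMSO-only controls run. Dopachrome formation followed at 475 nm for 1 min. IC50 interpolated from dose–response curves; means of three experiments.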
As to `COCCOCCOc1ccc(Cc2c(O)[nH]c(=O)[nH]c2=O)cc1` [5-(4-(2-(2-Methoxyethoxy)ethoxy)benzyl)pyrimidine-2,4,6(1H,3H,5H)trione], the IC50 (usually the concentration that inhibits the measured activity by half) is over 200 µM.

`CCCCOCCOc1ccc(Cc2c(O)[nH]c(=O)[nH]c2=O)cc1` [5-(4-(2-Butoxyethoxy)benzyl)pyrimidine-2,4,6(1H,3H,5H)-trione] gave an IC50 of over 200 µM.

The compound `O=c1[nH]c(O)c(Cc2ccc(OCCO)cc2)c(=O)[nH]1` [5-(4-(2-Hydroxyethoxy)benzyl)pyrimidine-2,4,6(1H,3H,5H)-trione] displayed an IC50 of over 200 µM.

Take `COCCOc1ccc(Cc2c(O)[nH]c(=O)[nH]c2=O)cc1` [5-(4-(2-Methoxyethoxy)benzyl)pyrimidine-2,4,6(1H,3H,5H)-trione]: the IC50 is over 200 µM.

`COCCCCOc1ccc(Cc2c(O)[nH]c(=S)[nH]c2=O)cc1` [5-(4-(4-Methoxybutoxy)benzyl)-2-thioxodihydropyrimidine-4,6(1H,5H)-dione] showed an IC50 of over 200 µM.

`O=c1[nH]c(O)c(Cc2ccc(O)cc2)c(=O)[nH]1` [5-(4-Hydroxybenzyl)pyrimidine-2,4,6(1H,3H,5H)-trione] yielded an IC50 of over 200 µM.

For the compound `O=c1cc(O)[nH]c(=O)[nH]1` [Barbituric acid], the IC50 was over 200 µM.

As to `Oc1cc(O)nc(S)n1` [Thiobarbituric], the IC50 is over 200 µM.
